Data: publication PMC5495021 (Leukemia & lymphoma, 2015)
Entries after “also recorded” stand apart in the source; their conditions may differ. Read-outs that look alike come from different tables or passages of the source.

How the values were obtained:
[1] = system: vascular endothelial growth factor receptor type 1 (VEGFR1); details: preclinical; cited from earlier work
[2] = system: platelet-derived growth factor receptor (PDGFR); details: preclinical; cited from earlier work
xenograft models = details: cited from earlier work
[3] = Plasma pharmacokinetics of SAR103168 in phase I patients; assay type: in vivo, human
[4] = system: vascular endothelial growth factor receptor type 2 (VEGFR2); details: preclinical; cited from earlier work
[5] = system: acute and chronic myeloid leukemic cells; details: inhibition of proliferation and induction of apoptosis; cited from earlier work
BCR-Abl kinase = details: preclinical; cited from earlier work
[6] = human, in vivo
[7] = Safety / adverse events and DLT in phase I dose escalation study
Tie2 = details: preclinical; cited from earlier work
Src kinase family = details: preclinical; cited from earlier work
[8] = preclinical toxicology studies; cited from earlier work
human AML leukemic cells = details: animals implanted with human AML leukemic cells; cited from earlier work
[9] = system: epidermal growth factor receptor (EGFR); details: preclinical; cited from earlier work
[10] = system: fibroblast growth factor receptor (FGFR); details: preclinical; cited from earlier work
[11] = system: refractory/relapsed acute leukemias or high-risk myelodysplastic syndromes; test: Anti-leukemic efficacy; assay type: in vivo, human
Procedure, shortened: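 Adults with refractory/relapsed acute leukemia, accelerated/blast-phase CML, or high-risk MDS received IV infusion daily for 5 days per course, starting at 1.2 mg/m2/day with dose escalation. Response was graded by IWG criteria (acute leukemia/MDS) or European LeukemiaNet definitions (CML). Marrow aspirate/biopsy at baseline, course 2 Day 11–14, every 2 courses, and end of study. Descriptive statistics.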

CYP2D6 = CYP2D6 (Homo sapiens, UniProt P10635); test: Contribution of CYP enzymes to metabolism; assay type: in vitro ADME
CYP2D6, sequence (P10635 whole entry): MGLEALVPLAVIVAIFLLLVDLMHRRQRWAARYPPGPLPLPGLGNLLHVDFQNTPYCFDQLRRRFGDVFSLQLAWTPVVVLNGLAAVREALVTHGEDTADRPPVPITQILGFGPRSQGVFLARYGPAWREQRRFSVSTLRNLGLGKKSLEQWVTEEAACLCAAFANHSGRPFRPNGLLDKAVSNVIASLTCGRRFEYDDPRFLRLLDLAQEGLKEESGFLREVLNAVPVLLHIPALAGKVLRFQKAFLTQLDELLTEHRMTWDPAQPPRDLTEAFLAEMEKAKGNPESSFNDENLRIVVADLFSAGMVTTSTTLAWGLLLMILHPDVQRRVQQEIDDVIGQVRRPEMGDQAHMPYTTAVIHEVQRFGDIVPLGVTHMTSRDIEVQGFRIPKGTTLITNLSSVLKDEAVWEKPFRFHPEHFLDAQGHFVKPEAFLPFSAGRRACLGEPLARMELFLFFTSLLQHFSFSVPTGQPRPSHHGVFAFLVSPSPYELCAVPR

[12] = system: leukemic progenitor cells from 29 patients with AML; details: including poor-prognosis chromosome abnormalities; cited from earlier work
Protein binding = assay type: in vitro ADME, human; details: no saturation over a clinically relevant concentration range
[13] = cited from earlier work
[14] = mice at active doses (16.7 mg/kg IV or 2 × 40 mg/kg PO)

Structure (SMILES): CC(C)(C)NC(=O)Nc1nc2nc(Nc3ccc4nsnc4c3)ncc2cc1-c1c(Cl)cccc1Cl [SAR103168, 1-[2-(2,1,3-benzothiadiazol-5-ylamino)-6-(2,6-dicholophenyl)-pyridol[2,3-d]pyrimidin-7-yl]-3′-tert-butylurea]
- activity against VEGFR1 [1]: Nanomolar activity
- activity against PDGFR [2]: Nanomolar activity
- active dose in various tumor models (xenograft models; IV, in mice): 16.7 mg/kg
- putative, partially active dose level (xenograft models; based on the preclinical data, human-equivalent of 10 mg/kg in mouse): ~ 30 mg/m^2
- putative, partially active dose level (xenograft models; in mouse, preclinical data): 10 mg/kg
- time by which mean plasma concentrations were below the limit of detection ([3]; all dose groups): ≤ 24 h
- tlast ([3]; generally, over the dose range 1.2 to 14.4 mg/m2): ≤ 7 h
- accumulation in exposures (Cmax or AUClast) upon multiple daily dosings ([3]; human, in vivo): limited accumulation
- patient exposure (AUC) ([3]; human, in vivo, 14.4 mg/m2): ~ 1000 ng/h/mL
- patient exposure (Cmax) ([3]; human, in vivo, 14.4 mg/m2): ~ 500 ng/mL
- activity against VEGFR2 [4]: Nanomolar activity
- IC50 of anti-leukemic effects [5]: nanomolar
- activity against the BCR-Abl kinase (BCR-Abl kinase): Nanomolar activity
- maximum tolerated dose (MTD) [6]: prior to reaching the MTD
- discontinuation of study treatment due to adverse events ([7]; 29 treated patients): 10.3%
- SAE Preferred Term ([7]; planned dose level 1.2 mg/m^2, Relationship to Study Drug: No): Multi-organ failure; also recorded: Bacteremia; also recorded: Pneumonia fungal; also recorded: Febrile neutropenia
- SAE Preferred Term ([7]; planned dose level 1.2 mg/m^2, Relationship to Study Drug: Yes): Echocardiogram abnormal
- SAE Preferred Term ([7]; planned dose level 1.7 mg/m^2, Relationship to Study Drug: No): Deep vein thrombosis; also recorded: Febrile neutropenia; also recorded: Staphylococcal sepsis; also recorded: Disease progression; also recorded: Pulmonary embolism
- SAE Preferred Term ([7]; planned dose level 2.4 mg/m^2, Relationship to Study Drug: No): Perirectal abscess; also recorded: Febrile neutropenia; also recorded: Anemia; also recorded: Disease progression; also recorded: Septic shock
- SAE Preferred Term ([7]; planned dose level 4.8 mg/m^2, Relationship to Study Drug: No): Bone pain; also recorded: Febrile neutropenia; also recorded: Disease progression
- SAE Preferred Term ([7]; planned dose level 9.6 mg/m^2, Relationship to Study Drug: No): Pneumonia; also recorded: Bacteremia; also recorded: Asthenia
- SAE Preferred Term ([7]; planned dose level 14.4 mg/m^2, Relationship to Study Drug: No): Disease progression; also recorded: Sinusitis fungal; also recorded: Sepsis
- activity against Tie2 (Tie2): Nanomolar activity
- activity against the Src kinase family (Src kinase family): Nanomolar activity
- toxicity profile [8]: favorable toxicity profile
- effect of administration on tumors (human AML leukemic cells): tumor regression
- activity against EGFR [9]: Nanomolar activity
- activity against FGFR [10]: Nanomolar activity
- transient decrease in peripheral blasts ([11]; efficacy population): One patient
- clinical benefit ([11]; within the tested dose range): did not demonstrate a clear clinical benefit
- contribution of CYP2D6 to the compound's metabolism (CYP2D6): ~ 20%
- AML patient samples sensitive to the agent [12]: over 85%
- Human protein binding (Protein binding): > 99.3%
- AUCs achieved in animal models [13, 14]: ≥ 16000 ng/h/mL
- Cmax achieved in animal models [13, 14]: ≥ 3600 ng/mL
- exposures (AUCs) which demonstrated in vivo activity in xenograft models ([13]; xenograft models): 16000 ng/h/mL
